Measured values: ChEMBL document CHEMBL1131156, “Studies on selectin blockers. 7. Structure-activity relationships of sialyl Lewis X mimetics based on modified Ser-Glu dipeptides” (J Med Chem, 1998)
pIC50: −log10 of the molar value.

Legend:
P-selectin [1] = molecular target: T1, P-selectin (Homo sapiens, UniProt P16109); experiment: Inhibition of Selectin P binding
T1 sequence (P16109 whole entry): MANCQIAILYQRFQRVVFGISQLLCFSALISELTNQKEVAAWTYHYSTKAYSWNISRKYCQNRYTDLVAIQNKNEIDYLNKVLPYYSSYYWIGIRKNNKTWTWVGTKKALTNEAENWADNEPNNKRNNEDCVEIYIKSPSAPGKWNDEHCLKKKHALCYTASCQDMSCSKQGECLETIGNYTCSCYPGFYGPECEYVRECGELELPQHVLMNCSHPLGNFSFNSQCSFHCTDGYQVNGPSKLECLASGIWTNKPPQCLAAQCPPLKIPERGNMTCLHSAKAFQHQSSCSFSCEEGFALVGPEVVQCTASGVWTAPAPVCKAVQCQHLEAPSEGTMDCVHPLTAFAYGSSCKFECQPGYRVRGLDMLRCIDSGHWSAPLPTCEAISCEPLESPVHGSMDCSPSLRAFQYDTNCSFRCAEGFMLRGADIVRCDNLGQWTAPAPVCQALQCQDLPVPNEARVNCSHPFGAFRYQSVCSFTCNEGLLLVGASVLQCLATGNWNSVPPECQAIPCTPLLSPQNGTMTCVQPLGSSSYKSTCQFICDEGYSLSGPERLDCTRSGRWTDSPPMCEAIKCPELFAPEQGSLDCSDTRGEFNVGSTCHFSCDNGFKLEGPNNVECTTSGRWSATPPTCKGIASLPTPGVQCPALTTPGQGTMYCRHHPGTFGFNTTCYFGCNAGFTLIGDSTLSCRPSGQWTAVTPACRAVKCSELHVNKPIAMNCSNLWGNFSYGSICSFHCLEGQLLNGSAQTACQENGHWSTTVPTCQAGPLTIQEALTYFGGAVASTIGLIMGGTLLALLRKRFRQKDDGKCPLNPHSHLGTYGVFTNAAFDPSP
Method in brief: (§1)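 Wells coated with sLeX pentasaccharide ceramide analogue (100 pmol/well, dried from 1:1 methanol/water), blocked with 5% BSA-1 mM CaCl2/50 mM imidazole (pH 7.2) 1 h RT. Selectin-Ig fusion was precomplexed 30 min RT with biotinylated goat F(ab')2 anti-human IgG/streptavidin-alkaline phosphatase. Compounds (DMSO stock 10 mM; […]) were incubated with complex 30 min RT, then in wells 45 min at 37 °C. Detection used p-nitrophenyl phosphate in diethanolamine, pH 9.8.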

E-selectin = molecular target: T2, E-selectin (Homo sapiens, UniProt P16581); experiment: Displacement of sialyl Lewis X (sLex) from selectin E
T2 sequence (P16581 whole entry): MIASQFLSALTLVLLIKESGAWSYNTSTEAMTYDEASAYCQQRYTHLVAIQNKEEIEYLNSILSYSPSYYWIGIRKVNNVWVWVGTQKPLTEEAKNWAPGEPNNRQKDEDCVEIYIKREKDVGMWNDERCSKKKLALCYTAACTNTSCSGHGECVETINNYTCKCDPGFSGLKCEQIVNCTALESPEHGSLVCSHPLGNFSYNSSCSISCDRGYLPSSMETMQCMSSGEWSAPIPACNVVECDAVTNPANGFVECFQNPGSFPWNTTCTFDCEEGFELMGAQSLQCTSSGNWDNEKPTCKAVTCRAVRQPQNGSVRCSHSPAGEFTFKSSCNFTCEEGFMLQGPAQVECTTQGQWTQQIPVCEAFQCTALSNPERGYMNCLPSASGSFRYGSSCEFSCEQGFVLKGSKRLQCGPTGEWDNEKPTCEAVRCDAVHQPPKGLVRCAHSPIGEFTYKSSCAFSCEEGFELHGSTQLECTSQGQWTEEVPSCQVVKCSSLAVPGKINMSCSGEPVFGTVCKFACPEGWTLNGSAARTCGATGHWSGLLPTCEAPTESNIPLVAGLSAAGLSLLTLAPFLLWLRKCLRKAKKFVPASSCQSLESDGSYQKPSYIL

L-selectin = molecular target: T3, L-selectin (Homo sapiens, UniProt P14151); experiment: Inhibition of Selectin L binding; method in brief: as §1
T3 sequence (P14151 whole entry): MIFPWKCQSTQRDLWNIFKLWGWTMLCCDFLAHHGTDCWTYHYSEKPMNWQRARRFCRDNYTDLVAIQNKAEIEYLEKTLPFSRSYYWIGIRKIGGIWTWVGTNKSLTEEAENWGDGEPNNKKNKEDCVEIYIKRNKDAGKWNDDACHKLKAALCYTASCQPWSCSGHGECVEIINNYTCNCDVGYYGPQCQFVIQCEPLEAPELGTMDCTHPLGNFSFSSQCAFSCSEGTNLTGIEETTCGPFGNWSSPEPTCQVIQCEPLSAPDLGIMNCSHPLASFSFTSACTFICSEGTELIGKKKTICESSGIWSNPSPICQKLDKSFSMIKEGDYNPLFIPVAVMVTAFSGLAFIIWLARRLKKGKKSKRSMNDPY

P-selectin [2] = molecular target: T1, P-selectin; experiment: The compound was tested for the concentration to inhibit 50% of Selectin P by blocking its activity; range is 250-500

Row | SMILES | pIC50 (P-selectin [1]) | pIC50 (E-selectin) | pIC50 (L-selectin) | pIC50 (P-selectin [2])
1 | CCCCCCCCCCCCCCC(CCCCCCCCCCCCCC)C(=O)N[C@H](COC1OC(C)C(O)C(O)C1O)C(=O)NC(CC(=O)O)C(=O)NC (stereo partly specified) | 5.44 | < 3.30 | 5.42 | –
2 | CCCCCCCCCCCCCCC(CCCCCCCCCCCCCC)C(=O)N[C@H](CO[C@H]1O[C@H](CO)[C@@H](O)[C@@H](O)[C@@H]1O)C(=O)N[C@@H](CCC(=O)O)C(=O)NC | 6.35 | 5.46 | 5.40 | –
3 | CCCCCCCCCCCC(CCCCCCCCCCC)C(=O)N[C@H](COC1OC(C)C(O)C(O)C1O)C(=O)NC(CCC(=O)O)C(=O)NC (stereo partly specified) | 4.82 | 3.80 | 4.92 | –
4 | CCCCCCCCCCCCCCC(CCCCCCCCCCCCCC)C(=O)N[C@H](CO[C@H]1O[C@@H](C)[C@@H](O)[C@H](O)[C@@H]1O)C(=O)N[C@@H](CCC(=O)O)C(=O)NC | 6.52 | < 4.00 | 5.80 | –
5 | CCCCCCCCCCCCCCC(CCCCCCCCCCCCCC)C(=O)N[C@H](CO[C@H]1O[C@@H](C)[C@@H](O)[C@H](O)[C@@H]1O)C(=O)N[C@H](CCC(=O)O)C(=O)NC | 6.52 | < 3.00 | 6.15 | –
6 | CCCCCCCCCCCCCCC(CCCCCCCCCCCCCC)C(=O)N[C@H](COC1OC(C)C(O)C(O)C1O)C(=O)N[C@@H](CCC(=O)OC)C(=O)NC (stereo partly specified) | 4.43 | < 3.30 | < 3.30 | –
7 | CCCCCCCCCCCCCCC(CCCCCCCCCCCCCC)C(=O)N[C@@H](CO[C@H]1O[C@H](CO)[C@@H](O)[C@@H](O)[C@@H]1O)C(=O)N[C@H](CCC(=O)O)C(=O)NC (stereo in doubt; 5b) | 6.38 | 4.80 | 5.51 | –
8 | CCCCCCCCCCCCCCC(CCCCCCCCCCCCCC)C(=O)N[C@@H](CO[C@H]1O[C@H](CO)[C@@H](O)[C@@H](O)[C@@H]1O)C(=O)N[C@H](CCC(=O)O)C(=O)NC (stereo in doubt; 5d) | 6.42 | < 3.00 | 5.36 | –

Next, values leading:

Row | pIC50 (P-selectin [1]) | pIC50 (E-selectin) | pIC50 (L-selectin) | pIC50 (P-selectin [2]) | SMILES
9 | – | < 3.30 | 3.70 | 3.60 | CCCCCCCCCCCCCCCC(=O)N[C@H](COC1OC(C)C(O)C(O)C1O)C(=O)NC(CCC(=O)O)C(=O)NC (stereo partly specified)
10 | 6.22 | < 3.00 | 5.74 | – | CCCCCCCCCCCCCCC(CCCCCCCCCCCCCC)C(=O)N[C@@H](CO[C@H]1O[C@@H](C)[C@@H](O)[C@H](O)[C@@H]1O)C(=O)N[C@@H](CCC(=O)O)C(=O)NC
11 | 6.52 | < 4.00 | 6.10 | – | CCCCCCCCCCCCCCC(CCCCCCCCCCCCCC)C(=O)N[C@@H](CO[C@H]1O[C@@H](C)[C@@H](O)[C@H](O)[C@@H]1O)C(=O)N[C@H](CCC(=O)O)C(=O)NC
12 | 5.80 | < 3.30 | 5.62 | – | CCCCCCCCCCCCCCC(CCCCCCCCCCCCCC)C(=O)N[C@H](COC1OC(C)C(O)C(O)C1O)C(=O)NC(CCC(=O)O)C(=O)OC (stereo partly specified)
13 | 6.17 | < 3.00 | 5.38 | – | CCCCCCCCCCCCCCC(CCCCCCCCCCCCCC)C(=O)N[C@@H](CO[C@H]1O[C@H](CO)[C@@H](O)[C@@H](O)[C@@H]1O)C(=O)N[C@H](CCC(=O)O)C(=O)NC (stereo in doubt; 5c)
14 | < 3.00 | – | < 3.00 | – | CC(=O)N[C@H]1[C@H]([C@H](O)[C@H](O)CO)O[C@@](O[C@H]2[C@@H](O)[C@@H](CO)O[C@@H](O[C@@H]([C@H](O[C@@H]3O[C@@H](C)[C@@H](O)[C@@H](O)[C@@H]3O)[C@H](C=O)NC(C)=O)[C@H](O)CO)[C@@H]2O)(C(=O)O)C[C@@H]1O [SIALYL LEWIS X]
